Source: ChEMBL document CHEMBL1782042, “Efficient microwave-assisted synthesis and antitumor activity of novel 4,4'-methylenebis[2-(3-aryl-4,5-dihydro-1H-pyrazol-5-yl)phenols]” (Eur J Med Chem, 2011)

Legend:
[1] = system: KM12; experiment: Cytotoxicity against human KM12 cells; assay type: cell-based
Method in brief: (§1)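 NCI 60 human tumour cell line screen, second stage at five concentrations (100, 10, 1.0, 0.1 and 0.01 μM). Continuous drug exposure for 48 h, with cell growth estimated by sulforhodamine B protein staining. GI50 is the drug concentration giving a 50% reduction in net protein increase relative to control cells over the incubation.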

[2] = system: OVCAR-4; experiment: Cytotoxicity against human OVCAR4 cells; assay type: cell-based; method in brief: as §1
[3] = system: NCI-H226; experiment: Cytotoxicity against human NCI-H226 cells; assay type: cell-based; method in brief: as §1
[4] = system: 786-0; experiment: Cytotoxicity against human 786-0 cells; assay type: cell-based; method in brief: as §1
[5] = system: SF-295; experiment: Anticancer activity against human SF295 cells after 48 hrs by sulforhodamine B assay; assay type: functional; conditions: SF-295, 48 h
Method in brief: (§2)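 NCI 60-cell-line in vitro screen, second stage: five concentration levels (100, 10, 1.0, 0.1 and 0.01 μM) with 48 h continuous drug exposure. Cell growth was estimated by sulforhodamine B protein staining. GI50 is the drug concentration that gives a 50% reduction in net protein increase relative to control cells over the incubation.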

[6] = system: NCI/ADR-RES; experiment: Anticancer activity against human NCI/ADR-RES cells after 48 hrs by sulforhodamine B assay; assay type: functional; method in brief: as §2
[7] = system: DU-145; experiment: Cytotoxicity against human DU145 cells; assay type: cell-based; method in brief: as §1
[8] = system: HCC 2998; experiment: Anticancer activity against human HCC2998 cells after 48 hrs by sulforhodamine B assay; assay type: functional; conditions: HCC 2998, 48 h; method in brief: as §2
[9] = system: MCF7; experiment: Anticancer activity against human MCF7 cells after 48 hrs by sulforhodamine B assay; assay type: functional; conditions: MCF7, 48 h; method in brief: as §2
[10] = system: NCI-H522; experiment: Cytotoxicity against human NCI-H522 cells; assay type: cell-based; method in brief: as §1
[11] = system: M14; experiment: Cytotoxicity against human M14 cells; assay type: cell-based; method in brief: as §1
[12] = system: TK-10; experiment: Cytotoxicity against human TK10 cells; assay type: cell-based
Method in brief: (§3)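 NCI 60 human tumour cell line screen; five concentration levels (100, 10, 1.0, 0.1 and 0.01 μM), 48 h continuous drug exposure. Cell growth estimated by sulforhodamine B (SRB) protein staining. GI50 taken as the drug concentration giving a 50% reduction in net protein increase relative to control cells over the incubation.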

[13] = system: HCT-15; experiment: Anticancer activity against human HCT15 cells after 48 hrs by sulforhodamine B assay; assay type: functional; conditions: HCT-15, 48 h; method in brief: as §2
[14] = system: HL-60(TB); experiment: Anticancer activity against human HL-60(TB) cells after 48 hrs by sulforhodamine B assay; assay type: functional; conditions: HL-60, 48 h; method in brief: as §1
[15] = system: T47D; experiment: Anticancer activity against human T47D cells after 48 hrs by sulforhodamine B assay; assay type: functional
Method in brief: (§4)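 NCI 60-cell-line screen, second stage. Five concentration levels (100, 10, 1.0, 0.1 and 0.01 μM), 48 h continuous drug exposure. Cell growth was estimated by sulforhodamine B protein staining. GI50 is the concentration giving a 50% reduction in net protein increase relative to control cells over the drug incubation. Compounds entered this stage after an earlier single-dose screen.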

[16] = system: SK-MEL-28; experiment: Anticancer activity against human SK-MEL-28 cells after 48 hrs by sulforhodamine B assay; assay type: functional; conditions: SK-MEL-28, 48 h; method in brief: as §2
[17] = system: K562; experiment: Cytotoxicity against human K562 cells; assay type: cell-based; method in brief: as §1
[18] = system: NCI-H23; experiment: Cytotoxicity against human NCI-H23 cells; assay type: cell-based; method in brief: as §1
[19] = system: SNB-75; experiment: Anticancer activity against human SNB75 cells after 48 hrs by sulforhodamine B assay; assay type: functional; conditions: SNB-75, 48 h; method in brief: as §4
[20] = system: HOP-92; experiment: Anticancer activity against human HOP92 cells after 48 hrs by sulforhodamine B assay; assay type: functional; conditions: HOP-92, 48 h; method in brief: as §2
[21] = system: A549; experiment: Anticancer activity against human A549 cells after 48 hrs by sulforhodamine B assay; assay type: functional; conditions: A549, 48 h; method in brief: as §2
[22] = system: SK-MEL-28; experiment: Cytotoxicity against human SK-MEL-28 cells; assay type: cell-based; method in brief: as §1
[23] = system: MOLT-4; experiment: Anticancer activity against human MOLT4 cells after 48 hrs by sulforhodamine B assay; assay type: functional; conditions: MOLT-4, 48 h; method in brief: as §2
[24] = system: SK-MEL-2; experiment: Cytotoxicity against human SK-MEL-2 cells; assay type: cell-based; method in brief: as §1
[25] = system: BT-549; experiment: Anticancer activity against human BT549 cells after 48 hrs by sulforhodamine B assay; assay type: functional; conditions: BT-549, 48 h; method in brief: as §2
[26] = system: NCI-H23; experiment: Anticancer activity against human NCI-H23 cells after 48 hrs by sulforhodamine B assay; assay type: functional; conditions: NCI-H23, 48 h; method in brief: as §2
[27] = system: NCI-H322M; experiment: Cytotoxicity against human NCI-H322M cells; assay type: cell-based; method in brief: as §1
[28] = system: COLO 205; experiment: Anticancer activity against human COLO205 cells after 48 hrs by sulforhodamine B assay; assay type: functional; conditions: COLO 205, 48 h; method in brief: as §2
[29] = system: PC-3; experiment: Anticancer activity against human PC3 cells after 48 hrs by sulforhodamine B assay; assay type: functional; conditions: PC-3, 48 h; method in brief: as §2
[30] = system: ACHN; experiment: Cytotoxicity against human ACHN cells; assay type: cell-based; method in brief: as §1
[31] = system: SN12C; experiment: Anticancer activity against human SN12C cells after 48 hrs by sulforhodamine B assay; assay type: functional; method in brief: as §2
[32] = system: MCF7; experiment: Cytotoxicity against human MCF7 cells; assay type: cell-based; method in brief: as §1
[33] = system: SN12C; experiment: Cytotoxicity against human SN12C cells; assay type: cell-based; method in brief: as §3
[34] = system: OVCAR-8; experiment: Anticancer activity against human OVCAR8 cells after 48 hrs by sulforhodamine B assay; assay type: functional; conditions: OVCAR-8, 48 h; method in brief: as §2
[35] = system: SK-OV-3; experiment: Anticancer activity against human SKOV3 cells after 48 hrs by sulforhodamine B assay; assay type: functional; conditions: SK-OV-3, 48 h; method in brief: as §2
[36] = system: MDA-MB-468; experiment: Anticancer activity against human MDA-MB-468 cells after 48 hrs by sulforhodamine B assay; assay type: functional; conditions: MDA-MB-468, 48 h; method in brief: as §2
[37] = system: SR; experiment: Cytotoxicity against human SR cells; assay type: cell-based; method in brief: as §3
[38] = system: ACHN; experiment: Anticancer activity against human ACHN cells after 48 hrs by sulforhodamine B assay; assay type: functional; method in brief: as §2
[39] = system: UO-31; experiment: Cytotoxicity against human UO31 cells; assay type: cell-based; method in brief: as §3
[40] = system: SR; experiment: Anticancer activity against human SR cells after 48 hrs by sulforhodamine B assay; assay type: functional; method in brief: as §4
[41] = system: NCI-H226; experiment: Anticancer activity against human NCI-H226 cells after 48 hrs by sulforhodamine B assay; assay type: functional; conditions: NCI-H226, 48 h; method in brief: as §2
[42] = system: MDA-MB-231; experiment: Anticancer activity against human MDA-MB-231 cells after 48 hrs by sulforhodamine B assay; assay type: functional; conditions: MDA-MB-231, 48 h; method in brief: as §2
[43] = system: IGROV-1; experiment: Anticancer activity against human IGROV1 cells after 48 hrs by sulforhodamine B assay; assay type: functional; conditions: IGROV-1, 48 h; method in brief: as §2
[44] = system: UACC-257; experiment: Anticancer activity against human UACC257 cells after 48 hrs by sulforhodamine B assay; assay type: functional; conditions: UACC-257, 48 h; method in brief: as §4
[45] = system: OVCAR-8; experiment: Cytotoxicity against human OVCAR8 cells; assay type: cell-based; method in brief: as §1
[46] = system: CAKI-1; experiment: Anticancer activity against human Caki1 cells after 48 hrs by sulforhodamine B assay; assay type: functional; conditions: CAKI-1, 48 h; method in brief: as §2
[47] = system: DU-145; experiment: Anticancer activity against human DU145 cells after 48 hrs by sulforhodamine B assay; assay type: functional; conditions: DU-145, 48 h; method in brief: as §2
[48] = system: M14; experiment: Anticancer activity against human M14 cells after 48 hrs by sulforhodamine B assay; assay type: functional; conditions: M14, 48 h; method in brief: as §2
[49] = system: SNB-19; experiment: Anticancer activity against human SNB19 cells after 48 hrs by sulforhodamine B assay; assay type: functional; conditions: SNB-19, 48 h; method in brief: as §2
[50] = system: SF-539; experiment: Cytotoxicity against human SF539 cells; assay type: cell-based; method in brief: as §1
[51] = system: K562; experiment: Anticancer activity against human K562 cells after 48 hrs by sulforhodamine B assay; assay type: functional; conditions: K562, 48 h; method in brief: as §2

**Q.** What does the source list for Oc1ccc(Cc2ccc(O)c(C3CC(c4ccc(Cl)cc4)=NN3)c2)cc1C1CC(c2ccc(Cl)cc2)=NN1 (stereo unspecified)?
**A.** LC50 [1]: > 100 µM; LC50 [2]: > 100 µM; LC50 [3]: > 100 µM; LC50 [4]: > 100 µM; GI50 [5]: 1.47 µM; GI50 [6]: 2.24 µM; LC50 [7]: > 100 µM; GI50 [8]: 4.88 µM; GI50 [9]: 3.04 µM; LC50 [10]: 46.2 µM; LC50 [11]: > 100 µM; LC50 [12]: > 100 µM; GI50 [13]: 2.51 µM; GI50 [14]: 2.66 µM; GI50 [15]: 3.79 µM; GI50 [16]: 9.84 µM; LC50 [17]: > 100 µM; LC50 [18]: > 100 µM; GI50 [19]: 4.26 µM; GI50 [20]: 3.39 µM; GI50 [21]: 2.45 µM; LC50 [22]: > 100 µM; GI50 [23]: 2.7 µM; LC50 [24]: 85.5 µM; GI50 [25]: 4.78 µM; GI50 [26]: 3.3 µM; LC50 [27]: > 100 µM; GI50 [28]: 5.44 µM; GI50 [29]: 3.32 µM; LC50 [30]: > 100 µM; GI50 [31]: 2.86 µM; LC50 [32]: > 100 µM; LC50 [33]: > 100 µM; GI50 [34]: 2.46 µM; GI50 [35]: 4.43 µM; GI50 [36]: 3.5 µM; LC50 [37]: > 100 µM; GI50 [38]: 3.63 µM; LC50 [39]: > 100 µM; GI50 [40]: 1.83 µM; GI50 [41]: 4.74 µM; GI50 [42]: 2.65 µM; GI50 [43]: 4.11 µM; GI50 [44]: 2.56 µM; LC50 [45]: > 100 µM; GI50 [46]: 2.67 µM; GI50 [47]: 3.46 µM; GI50 [48]: 4.45 µM; GI50 [49]: 3.64 µM; LC50 [50]: > 100 µM; GI50 [51]: 1.75 µM
